In one assay the test system is UO-31. Nature of the assay: Cytotoxicity against human UO31 cells assessed as cell growth at 10 uM after 48 hrs by SRB assay. The class given is functional. Conditions: UO-31, 48 h, read-out: Activity. The method in brief:
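This was a single-concentration screen on UO-31 in RPMI 1640 with 5% FBS. Compound went on 24 h after plating, with 48 h exposure at 37 °C. End point was sulforhodamine B protein staining read at 515 nm. Results are percent growth of treated cells relative to untreated controls and time-zero plates.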
(In SRB staining, fixed cells bind dye roughly in proportion to their protein.)

The subject of a further assay is K562. Put plainly: Cytotoxicity against human K562 cells assessed as cell growth at 10 uM after 48 hrs by SRB assay. The class given is functional. Conditions: K562, 48 h, read-out: Activity. The method in brief: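 NCI single-dose screen at 10 µM. Cells were incubated 48 h and the end point was read by sulforhodamine B protein staining. Results are given as percent growth of treated cells relative to untreated controls. Growth of 32% or less was counted as active.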

Our source for the growth values is ChEMBL document CHEMBL2157987, “Benzimidazole bearing oxadiazole and triazolo-thiadiazoles nucleus: design and synthesis as anticancer agents” (2012).

As to `O=C(CCc1nnc(-c2cc(O)c(O)c(O)c2)o1)c1nc2ccccc2[nH]1`, the growth at 10 µM in the assay with UO-31 turned out to be 62.2%.

For `O=C(CCc1nnc(/C=C/c2ccccc2)o1)c1nc2ccccc2[nH]1`, the growth at 10 µM in the assay on K562 came out at 24.6%.

For `O=C(CCc1nnc2sc(-c3cc(O)c(O)c(O)c3)nn12)c1nc2ccccc2[nH]1`, in the assay on K562, the growth at 10 µM amounted to 8.3%.

As for `Nc1cc(Br)c(-c2nn3c(CCC(=O)c4nc5ccccc5[nH]4)nnc3s2)c(Br)c1`, the growth at 10 µM in the assay on K562 worked out at 7.05%.

With `O=C(CCc1nnc2sc(/C=C/c3ccccc3)nn12)c1nc2ccccc2[nH]1`, the growth at 10 µM in the assay on K562 came out at 2.17%.
